Screens: PubChem BioAssay, The Scripps Research Institute Molecular Screening Center
Most compounds without a hit are left out; they make up all but 1.9% or so of the library.
CHRM5 agonist = CHRM5 agonism in calcium assay. AID 624037. CHO-K1 hM5 cells, Fluo-8 calcium fluorescence; 0% DMSO wells, 100% maximal acetylcholine response. activation, % at 3 µM. P08912. 360,000 compounds, 0.19% hits;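 active = activation above the run's mean over test compounds plus 3 SD, cut at about 23% in these data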;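 note: signal is peak over basal fluorescence ratio across the kinetic read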
Target sequence (P08912 whole entry, looked up): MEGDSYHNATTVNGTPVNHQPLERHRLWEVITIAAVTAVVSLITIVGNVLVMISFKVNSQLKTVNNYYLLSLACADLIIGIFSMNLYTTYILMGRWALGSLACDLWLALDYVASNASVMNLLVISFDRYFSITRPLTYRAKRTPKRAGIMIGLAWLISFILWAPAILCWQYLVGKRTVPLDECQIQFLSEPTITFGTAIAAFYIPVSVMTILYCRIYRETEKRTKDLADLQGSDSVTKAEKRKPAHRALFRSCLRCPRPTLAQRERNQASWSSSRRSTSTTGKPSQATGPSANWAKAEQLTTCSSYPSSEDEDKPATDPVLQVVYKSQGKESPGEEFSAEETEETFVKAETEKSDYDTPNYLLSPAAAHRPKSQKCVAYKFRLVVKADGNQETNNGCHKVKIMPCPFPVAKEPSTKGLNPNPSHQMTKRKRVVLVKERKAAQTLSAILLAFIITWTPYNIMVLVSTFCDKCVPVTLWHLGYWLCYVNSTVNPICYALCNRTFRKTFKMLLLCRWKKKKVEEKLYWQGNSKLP
M4 PAM = positive allosteric modulators of human muscarinic M4 receptor; P08173; CHO-K1 hM4/Gqi5, Fluo-8 calcium fluorescence, ACh EC20; 0% = ACh EC20, 100% = maximal ACh; activation, % at 3 µM; 360,000 compounds, 0.4% hits; AID 624126;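 active = activation above its plate's cutoff, the mean activation of sample wells plus 3 SD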
M5 antag = CHRM5 antagonism in calcium assay | P08912 | CHO-hM5 cells, Fluo-8 calcium fluorescence, ACh EC80 | inhibition, % at 3 µM | 360,000 compounds, 0.59% hits | AID 624040;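 active = inhibition above a per-plate cutoff, the mean of that plate's test compounds plus 3 SD, cut at about 27% in these data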
CHRM4 agonist = agonists of human muscarinic M4 receptor (CHRM4); P08173; CHO-K1 hM4/Gqi5, Fluo-8 calcium fluorescence; vehicle 0%, full acetylcholine response 100%; activation, % at 3 µM; 360,000 compounds, 0.14% hits; AID 624127;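 active = activation above the run mean over all test wells plus 3 SD, cut at about 32% in these data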;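 note: peak over basal fluorescence ratio per well then scaled between controls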
M4 antag = CHRM4 antagonism in calcium assay; inhibition, % at 3 µM; AID 624125; CHO-hM4 cells, ACh EC80, Fluo-8 calcium fluorescence; P08173; 360,000 compounds, 0.73% hits;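 active = inhibition above its plate's cutoff, the mean inhibition of sample wells plus 3 SD, cut at about 27% in these data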
M5 PAM = positive allosteric modulators of human muscarinic M5 receptor. P08912. CHO-K1 hM5, Fluo-8 calcium, ACh EC20 PAM; 0% = ACh EC20, 100% = ACh EC100. activation, % at 3 µM. 360,000 compounds, 0.3% hits;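 active = activation above the run cutoff, the mean activation of all test compounds plus 3 SD, cut at about 18% in these data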
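system = human M5 receptor in CHO-K1 cells | reagent = EC20 acetylcholine as agonist stimulus | compound dosing = single-point, 3 µM nominal | incubation = Fluo-8 loading 80 min at 37 °C plus 30 min room temperature | detection = Fluo-8 calcium dye fluorescence, kinetic read | benchmarks = low control EC20 acetylcholine (0%), high control EC100 acetylcholine (100%)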
Of the large screens only hits and unclear results are named; the others gave an inactive call; ! = a repeat was not active.

OC(Cc1ccccc1)(c1ccccc1)C1CN2CCC1CC2 (centres undefined)	M5 antag 90, M4 antag 85
O=C(Nc1cccc(OC(=O)N2CCCCC2)c1)N1CCCCC1	none
Cc1cc(C=C(C#N)C#N)ccc1N1CCCC1	none
OCC[N+]12CCC(CC1)C(C(O)(c1ccccc1)c1ccccc1)C2 (centres undefined)	none
O=C(Nc1ccc(C(=O)O)cc1)Oc1ccc(N(CCCl)CCCl)cc1	none
CS(=O)(=O)c1ccc(C2=C(CNC(=O)c3cccs3)[C@H]3CC[C@@H](C2)N3CCOc2ccccc2)cc1	none
CCC(=NCc1ccco1)c1c(O)n(-c2ccc(OC)cc2)c(=O)[nH]c1=O	none
Cc1ccc(S(=O)(=O)N2CCCCC2)cc1NC(=O)CN1CC=C(c2ccccc2)CC1	none
CC[N+](CC)(CC)CCCOC(=O)C(O)(c1ccccc1)C1CCCCC1 (centres undefined)	M5 antag 99, M4 antag 99
OC(c1ccccc1)(c1ccccc1)C1CN2CCC1CC2 (centres undefined)	M5 antag 99, M4 antag 75
C(#CCN1CCCCC1)COCc1ccccc1	none
CCN(CC)C(=O)c1ccc(NC(=O)c2cn(-c3ccccc3)nc2-c2ccc(OC)cc2)cc1	M5 antag 28
Cc1ccc(C(C)C)c(OCC#CCN2CCCC2)c1	M5 antag 44, M4 antag 32
CC(=O)c1cn(Cc2ccccc2C#N)c2ccccc12	M5 antag 37, M4 antag 29
Oc1ccc(-[n+]2c(-c3ccccc3)cc(-c3ccccc3)cc2-c2ccccc2)cc1	M4 antag 54
CCCCCc1nc2ccccc2c(=O)n1-c1ccc(Cl)cc1[N+](=O)[O-]	none
C[N+](C)(C)CC#CCOC(=O)Nc1cccc(Cl)c1	CHRM5 agonist 89, M5 antag 78, CHRM4 agonist 44
O=c1[nH]c(=O)n(-c2ccccc2)c(O)c1/C=C/C=Nc1ccccc1	none
COc1ccc(-n2c(O)c(/C=C/C=Nc3ccccc3)c(=O)[nH]c2=O)cc1	CHRM5 agonist 24
O=c1[nH]c(=S)n(-c2ccccc2)c(O)c1/C=N/N1CCCCC1c1cccnc1 (centres undefined)	none
C[N+](C)(C)CCOC(=O)CBr	CHRM5 agonist 37
CC(C)C(=O)c1cn(Cc2ccccc2C#N)c2ccccc12	none
O=C1NC(=O)N(CCNc2ncc(C(F)(F)F)cc2Cl)C(=O)C1/C=N/OCc1c(F)cccc1Cl (centres undefined)	none
CN(C)CC#CCC(O)(c1ccccc1)C1CCCC1 (centres undefined)	M5 antag 94, M4 antag 87
CS(=O)(=O)c1ccc(C2=C(CNC(=O)c3nccs3)[C@H]3CC[C@@H](C2)N3CCOc2ccccc2)cc1	M4 antag 49
O=C(COC(=O)Cc1ccccc1)NC(=O)NC1CCCCC1	none
O=C1NCN(c2ccccc2)C12CCN(C(c1ccccc1OC(F)(F)F)c1nnnn1C1CCCCC1)CC2 (centres undefined)	none
C[C@]12CC(=O)CC1CCC1C2CC[C@@]2(C)C1CC[C@@H]2O (some centres undefined)	none
OC(c1ccccc1)(c1ccc(Cl)cc1)C1CN2CCC1CC2 (centres undefined)	M5 antag 60, M4 antag 44
CC[N+](CC)(CC)CC	none
CCc1ccc(-n2c(O)c(/C=N/N3CCCCC3c3cccnc3)c(=O)[nH]c2=O)cc1 (centres undefined)	M5 PAM 19
O=[N+]([O-])c1ccc(-[n+]2c(-c3ccccc3)cc(-c3ccccc3)cc2-c2ccccc2)cc1	M4 antag 40
Clc1ccc(C[n+]2c(-c3ccccc3)cc(-c3ccccc3)cc2-c2ccccc2)cc1	M4 antag 31
CCC[N+]12CCC(CC1)C(=C(c1ccccc1)c1ccccc1)C2	M5 antag 94, M4 antag 57
COC(=O)C1=CO[C@@H](C)[C@@H]2CN(CCc3c[nH]c4ccccc34)CC[C@H]12	M5 antag 49
CCCC[N+]12CCC(CC1)C(=C(c1ccccc1)c1ccccc1)C2	M5 antag 72, M4 antag 57
CC1(C(O)(C#CCN2CCCCC2)c2ccccc2)CCCC1 (centres undefined)	M5 antag 99, M4 antag 99
CCN1CCN(Cc2cc(Br)cc(OC)c2O)CC1	M4 antag 39
CN1CCC(OC(=O)C2c3ccccc3Oc3ccccc32)CC1	M5 antag 99, M4 antag 99
O=C(CN1CC=C(c2ccccc2)CC1)NC(=O)NCc1ccccc1	none
OC(CC#CCN1CCCCCC1)(c1ccccc1)C1CCCC1 (centres undefined)	M5 antag 84, M4 antag 91
CC[n+]1c(/C=C/C=C/c2ccc(N(C)C)cc2)sc2ccccc21	M5 antag 51, M4 antag 55
Cc1ccc2c(c1N)C(=O)c1ccccc1C2=O	M5 antag 28
Cc1cc(-c2ccccc2)cc(-c2ccccc2)[n+]1CCc1ccccc1	M4 antag 38
O=C1NC(=O)C(=Cc2ccc(N3CCN(C(=O)c4ccccc4)CC3)c([N+](=O)[O-])c2)C(=O)N1	M4 PAM 54, CHRM4 agonist 41, M4 antag 48
CCN(CC)C(=O)c1ccc(NC(=O)c2cccc(S(=O)(=O)N3CCN(C)CC3)c2)cc1	none
CC(=O)OCC[N+](C)(C)C	CHRM5 agonist 100, M5 antag 98, CHRM4 agonist 96, M4 antag 79
Cc1ccc2nc(C)n(-c3ccc(F)cc3)c(=O)c2c1	none
CCCCCCC[n+]1ccc(-c2cc[n+](CCCCCCC)cc2)cc1	none
O=c1[nH]c(=O)n(C2CCCCC2)c(O)c1/C=C/C=Nc1ccccc1	CHRM5 agonist 28
COC1=C(OC)[C@]23CCc4ccc(OC)c(OC)c4[C@]2(CCN3C)CC1=O	none
CCn1ccnc1CN1CCCC(C(=O)c2ccc(SC)cc2)C1 (centres undefined)	none
CCN(CC)C(=O)c1ccc(NC(=O)CN2CCc3cc(OC)c(OC)cc3C2)cc1	none
c1ccc(C2CN3CCC2CC3)cc1 (centres undefined)	none
CCC(=NCc1ccco1)c1c(O)n(-c2ccc(Cl)cc2)c(=O)[nH]c1=O	M5 PAM 26
C[n+]1ccc(-c2cc[n+](C)cc2)cc1	CHRM5 agonist 61!
CN1CCC2(CC1)C(C#N)=C(N)NC(S)=C2C#N	none
Cc1ccc(OCCOc2cccc(C=C3C(=O)NC(=O)NC3=O)c2)cc1	none
